The EternaBench riboswitch data

Test system: MS2 coat protein
Test: apparent Kd, MS2 coat protein; higher = weaker binding; RNA-MaP array; FMN 200 µM where present
In short: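 Stalled E. coli RNA polymerase produced the designs on Illumina sequencing-chip clusters. SNAP-549-labelled MS2 coat protein was added from 0.7 or 1.5 nM, doubling to 3 µM, without and then with constant ligand, in 100 mM Tris-HCl pH 7.5, 80 mM KCl, 4 mM MgCl2, BSA, DTT, yeast tRNA and Tween-20. The apparent Kd is the median of filtered per-cluster fits of green signal normalised to red-channel RNA signal and control-cluster median Fmax.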

[1] = designed as: OFF switch for flavin mononucleotide, no ligand
[2] = ligand present: flavin mononucleotide, designed as: OFF switch for flavin mononucleotide
[3] = designed as: ON switch for flavin mononucleotide, no ligand
[4] = ligand present: flavin mononucleotide, designed as: ON switch for flavin mononucleotide

| Sequence | apparent Kd [1] | apparent Kd [2] | apparent Kd [3] | apparent Kd [4] |
| --- | --- | --- | --- | --- |
| GUCAGCAAAUAAGGAUAUACAUCACUGCUUCGGCAGUGUAUUAAGAUCACAUGAGGAUCACCCAUGUAGAAGGUAUAAGCUGAU | 8.12 nM | 29.4 nM | – | – |
| UAGGACUACGUAGGAUAUUAAAUCAUGUACUACAUGAGGAUCACCCAUGUUAAUUUAACAUCAGCUGAGAAGGACGUGGUAAAU | – | – | 120 nM | 58.5 nM |
| GCUCGUCGUGGAAGAGCAAAAGGACAGGAUAUCGCUUAAACAUGAGGAUCACCCAUGUCCGUUAACGAGAAGGGUCGAAUAAAU | – | – | 138 nM | 24.3 nM |
| GUAUGUAACAAGGAUAUGCCCUCGAUACGAUUUGCAGAAGGUGUUACAUGAGGAUCACCCAUGUGGCCUUGCAU | 19.4 nM | 74.9 nM | – | – |
| AAUAUUAAGUAGAAGGUAGAUAUUAUUUUAUUCAUGUUUACAUGAGGAUCACCCAUGUAUAAGUCUAAGGAUAUACAUCGAUAG | 14.9 nM | 9.93 nM | – | – |
| GACUUGUCAGGAUAUCUUACAUAAACAUCGUAGUUACAAUUGGAGAAGGGACAUGAGGAUCACCCAUGUUUGCG | 25.1 nM | 29.3 nM | – | – |
| UUGGACGUCGUAGGAUAUGUAGGAUAUUCCUACAUGAGGAUCACCCAUGUUGACAUGGAAGAAGGACAGAAGGACGGUGUCCAU | – | – | 241 nM | 4.54 nM |
| CAUAUGGGAGGAUAUGCAUAGAUAAAGAAACAUGUUCAACCACAUGAGGAUCACCCAUGUAGAAGGCCCAUAUG | 29.6 nM | 162 nM | – | – |
| AAGAAGUGAGGAUAUAGUUGCACUAGCUAAUGCUAGUGCAACUAGAAGGCACAUGAGGAUCACCCAUGUAAAAG | 29.1 nM | 41.9 nM | – | – |
| AAGAAGUCAGGAUAUCCAUGGCGGCACUUGCGUGGUGGCGUGGAGAAGGGACAUGAGGAUCACCCAUGUAAAGC | 47.1 nM | 32.8 nM | – | – |
| AUGGCUAAUGAGAAGGUGUAUAUAAAUUAUAUACAAGGAUAUCGGUCAAGCAUGAAAACAUGAGGAUCACCCAUGUUAAGCCAU | – | – | 8.11 nM | 7.01 nM |
| CCCUCGUAGUAGAAGGGCGGCCGAAAUCUGCACGCAGGAUAUACAUGAGGAUCACCCAUGUACUGAGCUGAAGAGCACUUGGAA | 15.1 nM | 14.5 nM | – | – |
| GUCCUCCGUGCCCUUAACGCACAUGAGGAUCACCCAUGUAGGAGAAGGGCCCAACAAAUCAAAGGGCAGGAUAUCCAAAUCAUG | 75.1 nM | 18.9 nM | – | – |
| GCUGUCGUAUGAGGAUAUGGUCAGCUUUGCUGACCAGAAGGCAUGUCAAUAGACAUGAGGAUCACCCAUGUAGUAAAGACAGCA | – | – | 402 nM | 39 nM |
| AGCUGGAGAGGAUAUACGUAGGUAAAAAAAGUCUGAUAACUACAUGAGGAUCACCCAUGUAGAAGGCUCUGGCA | 16 nM | 43.8 nM | – | – |
| CCUCUUGGGCAAGGAUAUCCUGCGCGGUUCCGGUUCGUGUCUGUCACAUGAGGAUCACCCAUGUGGGAGAAGGUGCCUGCGGUC | 17.9 nM | 24.2 nM | – | – |
| ACAUGAGGAUCACCCAUGUUGACAUAGGAUAUACAACAUUAGUUUCAUUCAUGUAAACUUUGAUAGUAGAAGGAUGGUACAUGA | 13.2 nM | 13 nM | – | – |
| AGGAGGUCAGGAUAUGCAUGGCGGGACUUGCGUCGUGGCGUGCAGAAGGGACAUGAGGAUCACCCAUGUGGAGG | 125 nM | 181 nM | – | – |
| CUGAUGUAAGGAUAUGUGUAGAAAUCAAAUCGGAUAUUCUAACAGAAGGUACAUGAGGAUCACCCAUGUGAGAA | 39.7 nM | 71.2 nM | – | – |
| GUAGCAUUCUGAGGAUAUUCAUACCGGAAACGGACAUGAGGAUCACCCAUGUGGCGAAAGCCUUGGAAGAAGGCAGUAUGCUAC | – | – | 4.27 nM | 3.56 nM |
| UUGGACGUCGUAGGAUAUGUAGGAUAUUCAUACAUGAGGAUCACCCAUGUUGACAUGGAAGAAGGACAGAAGGACGAUGUCCAU | – | – | 8.63 nM | 4.56 nM |
| GGUUACAUCGGAGGAUAUCAUGUAAAUACAUGAGGAUCACCCAUGUCGAUGGAGACAUCGGAGAUUGAGAAGGCCGAUGUACCG | – | – | 170 nM | 7.97 nM |
| AAUUUACAGGGAGGAUAUACAUGAGGAUCACCCAUGUCAUCAUAUGAUAUUUCUUUUGUAUGAGUGUAGAAGGCCCAACUACCA | 18.2 nM | 18.3 nM | – | – |
| CGCGCUUUAGGAUAUGCGUGAUGUCGUCGGCGUUGUGGUUCACAUGAGGAUCACCCAUGUAGAAGGGAGGUGUG | 205 nM | 175 nM | – | – |

| Sequence | apparent Kd [1] | apparent Kd [2] | apparent Kd [3] | apparent Kd [4] |
| --- | --- | --- | --- | --- |
| AUCAGCUCGUCAGGAUAUACGUCACUGCGUCAGCAGUGUGGUAAGAUCACAUGAGGAUCACCCAUGUAGAAGGGACGAGCUGUU | 13.2 nM | 269 nM | – | – |
| CUCAUUAGUCAGGAUAUCGUGUGGGUAAUUGUACGAGAAGGGACGACAUGAGGAUCACCCAUGUGGUCUUUGAG | 71 nM | 317 nM | – | – |
| CGAUAUUAUGCAGGAUAUCUAUCUUGAAUGAGGAGAGAAGGGCAUAGGGAGACAUAAGCCUUAUUACAUGAGGAUCACCCAUGU | 11.2 nM | 9.38 nM | – | – |
| AUAUAUAUUUAGAAGGACAUGAGGAUCACCCAUGUCGCUGGGCCCGGGAAACCGGGCCCGGCCAUGUAGGAUAUAGAUAUAUAU | 6.72 nM | 9.5 nM | – | – |
| UGUUACUAGUAAGGAUAUACUUGCGAUAAGCUUGUAGAAGGUACAGUCUUUUGUAUAACACGUUUACAUGAGGAUCACCCAUGU | – | – | 6.94 nM | 6.01 nM |
| GCACGGUUGGUAGGAUAUCAUUGCGAUUAGCUAUGAGAAGGACCACAUGAGGAUCACCCAUGUCCUCUAAUUAGCCUGCCGUGC | 152 nM | 355 nM | – | – |
| UUUAUUUAGGCAGGAUAUACAUGUAUAUAUAUUUUUUUAUAUAUUAUUACAUGAGGAUCACCCAUGUAGAAGGGCCUUAUUAUA | 75.6 nM | 89.1 nM | – | – |
| CUUUUUUUUGUGAGGAUAUACUGUUAUUAAAGUUAGUAGAAGGUACAUGAGGAUCACCCAUGUUAAUUACUCUA | 14.1 nM | 14.9 nM | – | – |
| UAGUAUAAGGGCAUUACACAUGAGGAUCACCCAUGUACGUUAGAGGAUAUGCAUUACAGUCGAACGUAGAAGGUUAGAGAAGGG | 168 nM | 157 nM | – | – |
| GUGAUCCCGGUUAGGAUAUUAGUGAUGUACACCUCUGAGAAGGGACAUGAGGAUCACCCAUGUCGCCUUGAAAC | 17.7 nM | 22.6 nM | – | – |
| GGUGUCAUCGAGAAGGCCUCAACAUGAGGAUCACCCAUGUUGUAAUAUGGGAGGAUAUCGAUGAUACAGCUACGUUUCGUAGCA | – | – | 18.5 nM | 6.1 nM |
| AGCUGGUGACAGCAUCCAUCUUAACAUGAGGAUCACCCAUGUAGAAGGCUGUACGGUUACCGUACAGAGGAUAUACAUAGAUGG | 7.95 nM | – | – | – |
| ACGUUCAAAGGAUAUACAUGAGGAUCACCCAUGUCCGUCAUGCAAGCGACGGUUUGCUGUAGAAGGUUGAACGC | 22.4 nM | 114 nM | – | – |
| GUAGAGUCAGGAUAUACAAGAUCGAAAGAUCGAAGAUCCAUACAUGAGGAUCACCCAUGUAGAAGGGACUCUAC | 17.1 nM | 35.8 nM | – | – |
| ACCAAUGGAGGAUAUACAUGAGGAUCACCCAUGUAUAACCUACAUAGGUGAAAAUUAUGUAGAAGGCCAUUGGA | 14.6 nM | 13.4 nM | – | – |
| CCGGGUCGGGAGGAUAUUCGGGCCCAAGGGCUUGGAGAAGGCUCGACAUGAGGAUCACCCAUGUAAGUGUAAGG | 345 nM | 698 nM | – | – |
| UCGCUGCGAGGAUAUACAUGAGGAUCACCCAUGUACGGGUCCGGGUCUAAGUUGAUAAGUAGAAGGCGCAGUGA | 125 nM | 112 nM | – | – |
| CCUCCCUGAGGAUAUCCACCCUCAUACAUGAGGAUCACCCAUGUUCAUCCCUGGGUACCCGGAGAAGGCAGAUUUC | 154 nM | 165 nM | – | – |
| AAAAAACAUGAGGAUCACCCAUGUCAAAAGACAUGAGGAUAUGUACAGACUUCGGUCUGUACAGAAGGCAUGUCUU | – | – | 25.7 nM | 18.4 nM |
| GCGUAUUAGGUGUAGCUAGUCAUUCAAGAAGGGUGGAGAACAUGAGGAUCACCCAUGUAGUUUAUACAGGAUAUUGAUAUACGC | – | – | 489 nM | 101 nM |
| UAAAUCUAGUAAGGAUAUACACGAGAUUCAAGUGUAGAAGGUACUUACAUGAGGAUCACCCAUGUAUACAUGGAUAAUAGAUAU | – | – | 234 nM | 109 nM |
| AGUUAAUAUCGAGGAUAUGUCUAGACACAUGAGGAUCACCCAUGUAUGUGUAUAGAAGGCGAAAAUAACAGCAUGUUACAUGCA | – | – | 37.4 nM | 19.9 nM |
| GCUGCAUAGGCAGGAUAUGCAAACAUGAGAUGAAAAUACAUCUCAUGUACAUGAGGAUCACCCAUGUAGAAGGGCCUGUGCAGU | 14.9 nM | 15.5 nM | – | – |
| AAUAAACUCACAGGAUAUAGCAGAGGUCGCGUGAACUUACAGACGACGAGGCUAGAAGGGUGACCACAUGAGGAUCACCCAUGU | – | – | 312 nM | 65.4 nM |
